Consider eleven compounds from ChEMBL document CHEMBL4706523, “Targeting topoisomerase II with trypthantrin derivatives: Discovery of 7-((2-(dimethylamino)ethyl)amino)indolo[2,1-b]quinazoline-6,12-dione as an antiproliferative agent and to treat cancer” (Eur J Med Chem, 2020).

One may read the IC50 as the midpoint of a concentration-inhibition curve. Broadly, the GI50 is the concentration that inhibits growth by half. The term solubility denotes how much of the substance goes into solution per volume.

The species named for data set [1] is Homo sapiens. Kind of data set: Selectivity ratio of IC50 for antiproliferative activity against human DLD-1 cells to IC50 for antiproliferative activity against human MCF7 cells. Format: cell-based.
The subject of data set [2] is MCF7. The data set can be described thus: Antiproliferative activity against human MCF7 cells assessed as reduction in cell viability after 72 hrs by 4-methylumbelliferyl heptanoate (MUH) fluorescence assay.
In data set [3] the test system is CCRF-CEM. Kind of data set: Induction of cell cycle arrest in human CCRF-CEM cells assessed as decrease in accumulation at G0-G1 phase for 24 hrs by flow cytometric analysis. The data set is classed as functional, cell-based. To be noted: dose 8.0 µM. Summed up:
(§1)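 CCRF-CEM seeded at 0.25x10⁶ cells/mL and treated 24h. Cells were fixed/permeabilised in 70% ethanol for at least 1h, then stained with PI 10 μg/mL plus RNase A 100 μg/mL for 20 min at room temperature in the dark. DNA content was read by flow cytometry, with at least 10000 events, to give subG0, G0-G1, S and G2-M fractions.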
For orientation: A flow cytometer gives signals particle by particle.

The test system of data set [4] is CCRF-CEM. The data set can be described thus: Potency index, ratio of tryp-tanthrin IC50 to test compound IC50 for antiproliferative activity against human CCRF-CEM cells. Format: functional.
Data set [5] relates to HL-60. Kind of data set: Antiproliferative activity against human HL-60 cells assessed as reduction in cell viability after 72 hrs by eosin exclusion dye based light microscopic method. The data set is classed as functional. In outline: (§2)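 Suspension leukaemia lines grown in RPMI with 4.5 g/L glucose, 2 mM glutamine, penicillin/streptomycin and 10% heat-inactivated FBS (HL-60 in 20% FBS). Seeded at 0.25x10⁶ cells/mL (Jurkat, CCRF-CEM, CEM/C2) or 0.125x10⁶ cells/mL (HL-60). Treated 72h at 0–64 μM, 37°C, 5% CO₂. Viable cells counted by eosin exclusion in a Bürker chamber, normalised to untreated cells. IC50 from non-linear regression, at least triplicate.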

The subject of data set [6] is CEM/C2. Kind of data set: Antiproliferative activity against human CEM/C2 cells assessed as reduction in cell viability after 72 hrs by eosin exclusion dye based light microscopic method. The data set is classed as functional. In outline: as §2
Data set [7] deals with CCRF-CEM. Kind of data set: Inhibition of DNA topoisomerase 2 in human CCRF-CEM cells assessed as increase in gamma-H2Ax expression at 8 uM after 1 to 16 hrs by flow cytometric analysis. The data set is classed as cell-based. To be noted: time 1-16 hrs. In outline: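 CCRF-CEM exposed to 8 μM for 1, 2, 3, 5 and 16 h. Cells were fixed in 2% paraformaldehyde, permeabilised in 90% methanol, and stained with anti-γ-H2AX (1:40) then secondary (1:200), with PI/RNase A counterstain. γ-H2AX immunofluorescence was read by flow cytometry per cell-cycle phase and expressed as delta γ-H2AX.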

Data set [8] concerns CCRF-CEM. The data set can be described thus: Induction of cell death in human CCRF-CEM cells assessed as increase in fragmented DNA at 4 to 8 uM after 24 hrs followed by compound wash out further incubated for 24 hrs by flow cytometric analysis. Format: functional, cell-based. To be noted: dose 4-8 µM. Summed up:
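Recovery design: CCRF-CEM were treated 24h, then medium was removed by centrifugation, cells were PBS-washed and cultured a further 24h in drug-free complete medium. Cells were then fixed in 70% ethanol and stained with PI 10 μg/mL plus RNase A 100 μg/mL. Flow cytometry scored subG0 cells, those with fragmented DNA, from at least 10000 events.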

The species entered for data set [9] is Homo sapiens. Kind of data set: Selectivity ratio of IC50 for antiproliferative activity against human DLD-1 cells to IC50 for antiproliferative activity against human Jurkat cells. Format: cell-based.
Data set [10] is filed under the species Homo sapiens. The data set can be described thus: Selectivity ratio of IC50 for antiproliferative activity against human CEM/C2 cells to IC50 for antiproliferative activity against human Jurkat cells. Format: cell-based.
For data set [11], the species on record is Homo sapiens. Kind of data set: Selectivity ratio of IC50 for antiproliferative activity against human CEM/C2 cells to IC50 for antiproliferative activity against human MCF7 cells. The data set is classed as cell-based.
The species named for data set [12] is Homo sapiens. Kind of data set: Selectivity ratio of IC50 for antiproliferative activity against human HT-29 cells to IC50 for antiproliferative activity against human Jurkat cells. Format: cell-based.
For data set [13], the system named is DLD-1. The data set can be described thus: Antiproliferative activity against human DLD-1 cells assessed as reduction in cell viability after 72 hrs by 4-methylumbelliferyl heptanoate (MUH) fluorescence assay.
The subject of data set [14] is CCRF-CEM. The data set can be described thus: Induction of cell cycle arrest in human CCRF-CEM cells assessed as increase in accumulation at G2/M phase for 24 hrs by flow cytometric analysis. The data set is classed as functional, cell-based. To be noted: dose 8.0 µM. Summed up: as §1
For data set [15], the species on record is Homo sapiens. Kind of data set: Selectivity ratio of IC50 for antiproliferative activity against human CCRF-CEM cells to IC50 for antiproliferative activity against human Jurkat cells. Format: cell-based.
Data set [16] has as its system CCRF-CEM. The data set can be described thus: Antiproliferative activity against human CCRF-CEM cells assessed as reduction in cell viability at 4 uM after 24 hrs by eosin exclusion dye based light microscopic method.
Data set [17] concerns CCRF-CEM. Kind of data set: Antiproliferative activity against human CCRF-CEM cells assessed as reduction in cell viability after 72 hrs by eosin exclusion dye based light microscopic method. Format: functional. To be noted: for IC50: 72 h; for GI50: time 72 hrs. In outline:
as §2

Data set [18] has as its target T1, DNA topoisomerase 2-alpha (Homo sapiens, UniProt P11388). Kind of data set: Inhibition of human DNA topoisomerase 2alpha assessed as suppression of decatenation using catenated kinetoplast DNA as substrate measured after 30 mins by SYBR safe DNA staining based staining-based agarose gel electrophoresis method. Summed up:
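Human topoII α decatenation kit reaction, with compound or DMSO vehicle at 5% DMSO final. Incubated 30 min at 37°C, products resolved on 1% agarose with SYBR safe stain. IC50 from four-parameter nonlinear regression, mean ± SD of two independent assays.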

In data set [19] the test system is HT-29. Kind of data set: Antiproliferative activity against human HT29 cells assessed as reduction in cell viability after 72 hrs by 4-methylumbelliferyl heptanoate (MUH) fluorescence assay.
The species entered for data set [20] is Homo sapiens. Kind of data set: Selectivity ratio of IC50 for antiproliferative activity against human CCRF-CEM cells to IC50 for antiproliferative activity against human MCF7 cells. Format: cell-based.
The species entered for data set [21] is Homo sapiens. The data set can be described thus: Selectivity ratio of IC50 for antiproliferative activity against human HL-60 cells to IC50 for antiproliferative activity against human MCF7 cells. The data set is classed as cell-based.
The species named for data set [22] is Homo sapiens. The data set can be described thus: Selectivity ratio of IC50 for antiproliferative activity against human HT-29 cells to IC50 for antiproliferative activity against human MCF7 cells. Format: cell-based.
The target of data set [23] is T1, DNA topoisomerase 2-alpha. The data set can be described thus: Poison activity at human DNA topoisomerase 2 alpha assessed as stabilization of cleavage complex using PBR322 as substrate incubated for 15 mins by ethidium bromide staining based agarose gel electrophoresis method.
The subject of data set [24] is CCRF-CEM. The data set can be described thus: Induction of G2/M cell cycle arrest in human CCRF-CEM cells assessed as increase in cyclin B1 expression at 8 uM by flow cytometric analysis. Format: functional, cell-based. To be noted: time 6-24 hrs, TDE = time-dependent effect. In outline: (§3)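 CCRF-CEM exposed to 8 μM for 6, 9, 16 and 24 h. 1×10⁶ cells were fixed in 2% paraformaldehyde, permeabilised in 90% methanol, and stained 30 min with anti-cyclin A or anti-cyclin B1 (1:50), then with secondary (1:200), then PI/RNase A. Flow cytometric MFI was taken in PI-gated G2-M cells and normalised to untreated G2-M cells.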

In data set [25] the test system is CCRF-CEM. Kind of data set: Induction of G2/M cell cycle arrest in human CCRF-CEM cells assessed as increase in cyclin A expression at 8 uM after 6 to 24 hrs by flow cytometric analysis. Format: functional, cell-based. To be noted: time 6-24 hrs. In outline:
as §3

The species entered for data set [26] is Homo sapiens. The data set can be described thus: Selectivity ratio of IC50 for antiproliferative activity against human HL-60 cells to IC50 for antiproliferative activity against human Jurkat cells. The data set is classed as cell-based.
Data set [27] concerns Jurkat. Kind of data set: Antiproliferative activity against human Jurkat cells assessed as reduction in cell viability after 72 hrs by eosin exclusion dye based light microscopic method. The data set is classed as functional. Summed up:
as §2

Data set [28] has as its target T1, DNA topoisomerase 2-alpha. Kind of data set: Potency index, ratio of etoposide IC50 to test compound IC50 for inhibition of human DNA topoisomerase 2alpha.
A short description of data set [29]: Solubility of compound in water. The data set is classed as physicochemical. Summed up:
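Samples were stirred for 24 h at 25°C, centrifuged, and supernatants filtered through 0.45 μm PTFE and diluted. Concentration was taken from UV absorbance against a four-point calibration line in PBS with 2% DMSO, and reported as μg/mL.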

The subject of data set [30] is CCRF-CEM. Kind of data set: Induction of cell cycle arrest in human CCRF-CEM cells assessed as accumulation at G2/M phase at 8 uM for 24 hrs by flow cytometric analysis (reference value: 27%). Format: functional. Summed up:
as §1

The target in data set [31] is T1, DNA topoisomerase 2-alpha. The data set can be described thus: Inhibition of human DNA topoisomerase 2alpha assessed as suppression of decatenation using catenated kinetoplast DNA as substrate up to 250 uM measured after 30 mins by SYBR safe DNA staining based staining-based agarose gel electrophoresis method. To be noted: dose microM <=250, time 30.0 min. In outline: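 Human topoII α decatenation kit reaction, with compound or DMSO vehicle at 5% DMSO final. Incubated 30 min at 37°C, products resolved on 1% agarose with SYBR safe stain. IC50 from four-parameter nonlinear regression, mean ± SD of two independent assays. Tested up to 250 μM.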

≈ marks a conversion by molar mass, not a printed value. Calls of active or inactive are those of the source. The calls are words filed in the database; no cut-off is given here.

T1 sequence (P11388 whole entry): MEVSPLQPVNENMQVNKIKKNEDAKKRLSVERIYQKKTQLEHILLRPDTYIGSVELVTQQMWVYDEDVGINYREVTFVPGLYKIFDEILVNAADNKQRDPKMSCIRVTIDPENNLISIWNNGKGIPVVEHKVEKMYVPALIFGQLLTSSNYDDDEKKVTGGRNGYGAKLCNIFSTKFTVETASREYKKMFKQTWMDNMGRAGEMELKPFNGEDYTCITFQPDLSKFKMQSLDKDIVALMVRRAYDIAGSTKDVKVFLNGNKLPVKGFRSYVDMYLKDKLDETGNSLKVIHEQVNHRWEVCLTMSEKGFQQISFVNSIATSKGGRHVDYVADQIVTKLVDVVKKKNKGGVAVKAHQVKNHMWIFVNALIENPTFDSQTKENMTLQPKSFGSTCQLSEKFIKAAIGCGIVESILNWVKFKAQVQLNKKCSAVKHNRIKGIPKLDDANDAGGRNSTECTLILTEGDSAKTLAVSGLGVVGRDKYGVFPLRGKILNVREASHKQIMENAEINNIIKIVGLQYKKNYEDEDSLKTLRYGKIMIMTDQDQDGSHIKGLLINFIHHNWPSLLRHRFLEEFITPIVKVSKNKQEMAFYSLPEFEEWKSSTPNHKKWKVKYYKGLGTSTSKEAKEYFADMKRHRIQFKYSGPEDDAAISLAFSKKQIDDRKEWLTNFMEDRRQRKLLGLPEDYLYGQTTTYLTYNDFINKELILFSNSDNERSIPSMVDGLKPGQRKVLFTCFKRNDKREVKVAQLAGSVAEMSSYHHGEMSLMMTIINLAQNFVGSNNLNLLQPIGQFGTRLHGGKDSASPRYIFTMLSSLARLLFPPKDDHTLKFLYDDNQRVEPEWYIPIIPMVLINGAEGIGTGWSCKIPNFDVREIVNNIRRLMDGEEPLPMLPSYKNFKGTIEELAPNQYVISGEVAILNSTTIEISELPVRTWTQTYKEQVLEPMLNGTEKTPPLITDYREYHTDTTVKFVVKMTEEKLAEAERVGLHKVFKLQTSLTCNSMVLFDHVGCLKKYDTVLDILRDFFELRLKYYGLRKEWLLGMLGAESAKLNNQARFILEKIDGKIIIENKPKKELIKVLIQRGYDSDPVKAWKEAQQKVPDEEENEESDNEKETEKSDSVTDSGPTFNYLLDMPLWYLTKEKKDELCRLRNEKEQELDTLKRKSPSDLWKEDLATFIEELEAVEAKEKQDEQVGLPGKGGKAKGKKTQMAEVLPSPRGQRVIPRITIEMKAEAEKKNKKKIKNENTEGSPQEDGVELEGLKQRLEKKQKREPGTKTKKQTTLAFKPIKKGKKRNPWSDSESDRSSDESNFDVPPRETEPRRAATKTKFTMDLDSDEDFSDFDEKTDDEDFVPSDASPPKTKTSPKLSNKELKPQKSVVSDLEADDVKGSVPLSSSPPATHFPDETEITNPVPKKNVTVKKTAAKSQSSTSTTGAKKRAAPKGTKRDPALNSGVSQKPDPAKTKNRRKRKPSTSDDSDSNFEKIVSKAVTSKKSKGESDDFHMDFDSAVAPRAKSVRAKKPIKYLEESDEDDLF

For `CN(C)CCNc1cccc2c1C(=O)c1nc3ccccc3c(=O)n1-2`, the Ratio IC50 in data set [1] worked out at 3; in data set [4] it was 5; in data set [9], 2; in [10], 2; in data set [11], 3; in [12], 2. The Ratio IC50 in data set [15] was 2; in data set [20] it was 3; in data set [21], 3; in [22], 3; in [26] it was 2; in data set [28], 2.5. Also, the Activity result in data set [2], in [3], in data set [5], in [6], in data set [13] and in [14] was “Dose-dependent effect” each time. Moreover, the Activity result in [17] was “Dose-dependent effect”; in [19] it was “Dose-dependent effect”; in data set [24], “Tde”; in data set [27], “Dose-dependent effect”; in data set [30] it was 78%. Also, the IC50 in data set [2] (MCF7, 72 h) was determined as 30.5 µM; in data set [5] (HL-60, 72 h) it was 11.5 µM; in [6] (CEM/C2, 72 h), 9.16 µM; in data set [13] (DLD-1, 72 h) it was 7.13 µM; in data set [17], 8.26 µM; in data set [18], 26.6 µM. Moreover, the IC50 came to 9.4 µM in data set [19] (HT-29, 72 h) and 18.2 µM in data set [27]. Further, the inhibition result in data set [7] is “Active”. In addition, the result in data set [8] and in data set [16] was Active. Besides, in [17], the 50% growth inhibitory concentration (GI50) amounted to 1.36 µM. Moreover, the outcome in data set [23] and in data set [25] was inactive. Further, the solubility in data set [29] (water, read-out: solubility) was 996 µM (≈ 333 µg/mL).

In the case of `CCN(CC)c1cccc2c1C(=O)c1nc3ccccc3c(=O)n1-2`, the inhibition result in [31] is “inactive”.

For the compound `O=C1c2c(NCCO)cccc2-n2c1nc1ccccc1c2=O`, the inhibition entry in data set [31] is “inactive”.

As to `O=C1c2c(N3CCOCC3)cccc2-n2c1nc1ccccc1c2=O`, the inhibition entry in data set [31] was “inactive”.

As for `CN1CCN(c2ccc3c(c2)-n2c(nc4ccccc4c2=O)C3=O)CC1`, the IC50 in data set [18] stood at 138 µM.

On to `O=C1c2c(N3CCCCC3)cccc2-n2c1nc1ccccc1c2=O`, for which the inhibition entry in data set [31] was “inactive”.

As for `O=C1c2ccc(N3CCCCC3)cc2-n2c1nc1ccccc1c2=O`, the inhibition result in data set [31] is “inactive”.

Regarding `CN1CCN(c2cccc3c2C(=O)c2nc4ccccc4c(=O)n2-3)CC1`, the concentration for half-maximal inhibition (IC50) in [18] came to 114 µM.

On to `CCN(CC)c1ccc2c(c1)-n1c(nc3ccccc3c1=O)C2=O`, for which, in [31], the inhibition result is “inactive”.

Regarding `O=C1c2ccc(N3CCOCC3)cc2-n2c1nc1ccccc1c2=O`, the inhibition entry in data set [31] is “inactive”.

`O=C1c2ccccc2-n2c1nc1ccccc1c2=O` [TRYPTANTHRIN]: in data set [17], the half-maximal inhibitory concentration (IC50) worked out at 44.4 µM and the GI50 was determined as 14.5 µM. Further, the solubility in data set [29] (buffer) was found to be 91.02 µM (≈ 22.6 µg/mL). Also, the inhibition result in data set [31] is “inactive”.
